Assay results taken from ChEMBL document CHEMBL1155222, “Synthesis and anticancer activity of N-bis(trifluoromethyl)alkyl-N'-thiazolyl and N-bis(trifluoromethyl)alkyl-N'-benzothiazolyl ureas” (2009).

Key:
Format in all cases: functional
[1] = Anticancer activity against human RPMI8266 cells after 48 hrs by sulforhodamine B assay
How it was run: (§1)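 NCI 60-cell-line screen. Cells grown in RPMI 1640 with 5% FBS and 2 mM L-glutamine, plated at 5000–40,000 cells/well, and preincubated 24 h at 37 °C under 5% CO2. Compounds were taken from DMSO stocks and tested at five final concentrations, 10^-4 to 10^-8 M, for 48 h. Cells were TCA-fixed, stained with 0.4% SRB, and read at 515 nm. GI50, TGI and LC50 were derived as log molar values.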

[2] = Anticancer activity against human Hs 578T cells after 48 hrs by sulforhodamine B assay; how it was run: as §1
COLO 205 = assay: Anticancer activity against human COLO205 cells after 48 hrs by sulforhodamine B assay; details: COLO 205, 48 h; how it was run: as §1
SF-268 [3] = assay: Anticancer activity against human SF268 cells after 48 hrs by sulforhodamine B assay; details: SF-268, 48 h; how it was run: as §1
LOX IMVI = assay: Anticancer activity against human LOXIMVI cells after 48 hrs by sulforhodamine B assay; how it was run: as §1
NCI-H460 [4] = assay: Anticancer activity against human NCI-H460 cells after 48 hrs by sulforhodamine B assay; details: NCI-H460, 48 h; how it was run: as §1
BT-549 = assay: Anticancer activity against human BT549 cells after 48 hrs by sulforhodamine B assay; details: BT-549, 48 h; how it was run: as §1
NCI-H23 = assay: Anticancer activity against human NCI-H23 cells after 48 hrs by sulforhodamine B assay; details: NCI-H23, 48 h
How it was run: (§2)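 NCI 60-cell-line screen. Cells were grown in RPMI 1640 with 5% FBS and 2 mM L-glutamine, seeded at 5000–40,000 cells/well and preincubated 24 h at 37 °C, 5% CO2. Compounds in DMSO were diluted in medium with gentamicin and tested at five concentrations (10^-4 to 10^-8 M) for 48 h. Cells were then fixed with TCA, stained with SRB and read at 515 nm.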

K562 = assay: Anticancer activity against human K562 cells after 48 hrs by sulforhodamine B assay; details: K562, 48 h; how it was run: as §1
SW-620 = assay: Anticancer activity against human SW620 cells after 48 hrs by sulforhodamine B assay; details: SW-620, 48 h
How it was run: (§3)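 NCI 60-cell-line panel; cells grown in RPMI 1640 with 5% FBS and 2 mM L-glutamine, plated at 5000–40,000 cells/well and preincubated 24 h at 37 °C, 5% CO2. Compounds came from DMSO stocks diluted in medium with gentamicin and were tested at five final concentrations, 10^-4 to 10^-8 M, for 48 h. Cells were fixed with TCA, stained with SRB and read at 515 nm. GI50, TGI and LC50 were derived as log molar values.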

A549 = assay: Anticancer activity against human A549 cells after 48 hrs by sulforhodamine B assay; details: A549, 48 h; how it was run: as §1
TK-10 = assay: Anticancer activity against human TK10 cells after 48 hrs by sulforhodamine B assay; details: TK-10, 48 h; how it was run: as §3
NCI-H522 = assay: Anticancer activity against human NCI-H522 cells after 48 hrs by sulforhodamine B assay; details: NCI-H522, 48 h; how it was run: as §1
HOP-62 = assay: Anticancer activity against human HOP62 cells after 48 hrs by sulforhodamine B assay; details: HOP-62, 48 h; how it was run: as §1
HL-60(TB) = assay: Anticancer activity against human HL-60(TB) cells after 48 hrs by sulforhodamine B assay; details: HL-60, 48 h; how it was run: as §2
UACC-257 = assay: Anticancer activity against human UACC257 cells after 48 hrs by sulforhodamine B assay; details: UACC-257, 48 h; how it was run: as §3
SF-268 [5] = assay: Anticancer activity against human SF268 cells assessed as cell growth at 100 uM after 48 hrs by Alamar blue assay relative to control; details: SF-268, 48 h, read-out: Activity
How it was run: (§4)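 NCI one-dose pre-test on MCF7, NCI-H460 and SF-268. Cells were inoculated and preincubated, then exposed to a single 10^-4 M concentration for 48 h. End-point was alamar blue. Results are percent growth versus untreated control cells, with negative values indicating cell kill.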

MCF7 = assay: Anticancer activity against human MCF7 cells assessed as cell growth at 100 uM after 48 hrs by Alamar blue assay relative to control; details: MCF7, 48 h, read-out: Activity; how it was run: as §4
NCI-H460 [6] = assay: Anticancer activity against human NCI-H460 cells assessed as cell growth at 100 uM after 48 hrs by Alamar blue assay relative to control; details: NCI-H460, 48 h, read-out: Activity; how it was run: as §4

## CNC(=O)Nc1ccccc1
[1]
  GI50: 100 µM
[2]
  GI50: 100 µM
COLO 205
  GI50: 100 µM
SF-268 [3]
  GI50: 100 µM
LOX IMVI
  GI50: 100 µM
NCI-H460 [4]
  GI50: 100 µM
BT-549
  GI50: 100 µM
NCI-H23
  GI50: 100 µM
K562
  GI50: 100 µM
SW-620
  GI50: 100 µM
A549
  GI50: 100 µM
TK-10
  GI50: 100 µM
NCI-H522
  GI50: 100 µM
HOP-62
  GI50: 100 µM
HL-60(TB)
  GI50: 100 µM
UACC-257
  GI50: 100 µM

## O=c1[nH]cc(F)c(=O)[nH]1 [FLUOROURACIL]
[2]
  GI50: 9.77 µM
COLO 205
  GI50: 0.158 µM
SF-268 [3]
  GI50: 1.58 µM
LOX IMVI
  GI50: 0.245 µM
NCI-H460 [4]
  GI50: 0.0562 µM
BT-549
  GI50: 10.7 µM
NCI-H23
  GI50: 0.331 µM
K562
  GI50: 3.55 µM
SW-620
  GI50: 0.933 µM
A549
  GI50: 0.191 µM
TK-10
  GI50: 1.12 µM
NCI-H522
  GI50: 7.24 µM
HOP-62
  GI50: 0.398 µM
HL-60(TB)
  GI50: 2.29 µM
UACC-257
  GI50: 3.55 µM

## CCC(NC(=O)Nc1nccs1)(C(F)(F)F)C(F)(F)F
[2]
  GI50: 52.5 µM
COLO 205
  GI50: 74.1 µM
SF-268 [3]
  GI50: 60.3 µM
SF-268 [5]
  growth at 100 µM: 40%
LOX IMVI
  GI50: 72.4 µM
NCI-H460 [4]
  GI50: 38.9 µM
BT-549
  GI50: 40.7 µM
K562
  GI50: 34.7 µM
SW-620
  GI50: 83.2 µM
A549
  GI50: 44.7 µM
TK-10
  GI50: 31.6 µM
NCI-H522
  GI50: 38 µM
MCF7
  growth at 100 µM: 20%
NCI-H460 [6]
  growth at 100 µM: 6%
HOP-62
  GI50: > 100 µM
UACC-257
  GI50: 32.4 µM

## O=C(Nc1nc2ccccc2s1)NC(C(F)(F)F)C(F)(F)F
[1]
  GI50: 33.9 µM
[2]
  GI50: 26.9 µM
COLO 205
  GI50: 17.8 µM
SF-268 [3]
  GI50: 29.5 µM
SF-268 [5]
  growth at 100 µM: -39%
LOX IMVI
  GI50: 22.9 µM
NCI-H460 [4]
  GI50: 22.4 µM
BT-549
  GI50: 28.2 µM
K562
  GI50: 25.1 µM
SW-620
  GI50: 33.9 µM
A549
  GI50: 26.9 µM
TK-10
  GI50: 31.6 µM
NCI-H522
  GI50: 14.1 µM
MCF7
  growth at 100 µM: -10%
NCI-H460 [6]
  growth at 100 µM: -74%
HOP-62
  GI50: 38 µM
HL-60(TB)
  GI50: 26.3 µM
UACC-257
  GI50: 20.4 µM

## CCC(NC(=O)Nc1nc2ccccc2s1)(C(F)(F)F)C(F)(F)F
[2]
  GI50: 21.4 µM
COLO 205
  GI50: 16.2 µM
SF-268 [3]
  GI50: 17 µM
SF-268 [5]
  growth at 100 µM: -94%
LOX IMVI
  GI50: 18.2 µM
NCI-H460 [4]
  GI50: 21.4 µM
BT-549
  GI50: 18.2 µM
K562
  GI50: 23.4 µM
SW-620
  GI50: 20.9 µM
A549
  GI50: 15.8 µM
TK-10
  GI50: 21.9 µM
NCI-H522
  GI50: 17 µM
MCF7
  growth at 100 µM: -79%
NCI-H460 [6]
  growth at 100 µM: -93%
HOP-62
  GI50: 17.8 µM
UACC-257
  GI50: 20 µM

## CC(NC(=O)Nc1nc2ccccc2s1)(C(F)(F)F)C(F)(F)F
[1]
  GI50: 38.9 µM
[2]
  GI50: 18.6 µM
COLO 205
  GI50: 38 µM
SF-268 [3]
  GI50: 29.5 µM
SF-268 [5]
  growth at 100 µM: 28%
LOX IMVI
  GI50: 36.3 µM
NCI-H460 [4]
  GI50: 24.5 µM
BT-549
  GI50: > 100 µM
K562
  GI50: 17 µM
SW-620
  GI50: 45.7 µM
A549
  GI50: 16.2 µM
TK-10
  GI50: 49 µM
NCI-H522
  GI50: 24.5 µM
MCF7
  growth at 100 µM: 62%
NCI-H460 [6]
  growth at 100 µM: 43%
HOP-62
  GI50: 31.6 µM
HL-60(TB)
  GI50: 97.7 µM
UACC-257
  GI50: 51.3 µM

## O=C(Nc1nccs1)NC(C(F)(F)F)C(F)(F)F
[2]
  GI50: 22.4 µM
COLO 205
  GI50: 52.5 µM
SF-268 [3]
  GI50: 29.5 µM
SF-268 [5]
  growth at 100 µM: 20%
LOX IMVI
  GI50: 58.9 µM
NCI-H460 [4]
  GI50: 34.7 µM
BT-549
  GI50: 46.8 µM
K562
  GI50: 36.3 µM
SW-620
  GI50: > 100 µM
A549
  GI50: 60.3 µM
TK-10
  GI50: 51.3 µM
NCI-H522
  GI50: 23.4 µM
MCF7
  growth at 100 µM: 35%
NCI-H460 [6]
  growth at 100 µM: 22%
HOP-62
  GI50: > 100 µM
HL-60(TB)
  GI50: 72.4 µM
UACC-257
  GI50: 35.5 µM
